Key:
[1] = biological target: T1, Prostaglandin E2 receptor EP3 subtype (Mus musculus, UniProt P30557); test: Displacement of [3H]PGE2 from mouse EP3 receptor expressed in CHO cells by liquid scintillation counting; type: cell-based
T1 sequence (P30557 whole entry): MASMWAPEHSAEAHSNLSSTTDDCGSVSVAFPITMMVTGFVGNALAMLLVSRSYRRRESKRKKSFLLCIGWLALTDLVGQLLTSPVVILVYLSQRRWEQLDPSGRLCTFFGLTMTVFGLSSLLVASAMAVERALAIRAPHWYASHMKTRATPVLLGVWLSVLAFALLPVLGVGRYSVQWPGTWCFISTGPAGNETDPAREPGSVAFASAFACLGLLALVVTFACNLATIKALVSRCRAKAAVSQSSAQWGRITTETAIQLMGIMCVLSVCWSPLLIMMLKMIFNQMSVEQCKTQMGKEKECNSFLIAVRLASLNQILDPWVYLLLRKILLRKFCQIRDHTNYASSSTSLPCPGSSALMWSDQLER
Method in brief: (§1)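 Mouse EP3α and EP4 CHO membrane binding: 2.5 nM [3H]PGE2 with graded test compound in pH 6.0 KH2PO4-KOH buffer (1 mM EDTA, 10 mM MgCl2, 0.1 mM NaCl), 60 min at 25 °C. Bound ligand collected on GF/B filters, washed with cold buffer, counted by liquid scintillation. Excess unlabeled PGE2 gave nonspecific binding. Ki derived from regression IC50, [L] and Kd.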

[2] = biological target: Prostaglandin E2 receptor EP2 subtype (Mus musculus, UniProt Q62053); test: Displacement of [3H]PGE2 from mouse EP2 receptor expressed in CHO cells by liquid scintillation counting; type: cell-based
Method in brief: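 Membranes from CHO cells stably expressing the receptor, incubated with 2.5 nM [3H]PGE2 plus test compound over a concentration range. Buffer: 10 mM KH2PO4-KOH, 1 mM EDTA, 10 mM MgCl2, 0.1 mM NaCl, pH 6.0. Run at 25 °C for 60 min. Stopped by GF/B filtration with ice-cold buffer wash, then scintillation counted. Excess unlabeled PGE2 defined nonspecific binding. IC50 taken from the regression curve; Ki = IC50/(1+[L]/Kd).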

[3] = biological target: Prostaglandin E2 receptor EP4 subtype (Mus musculus, UniProt P32240); test: Displacement of [3H]PGE2 from mouse EP4 receptor expressed in CHO cells by liquid scintillation counting; type: cell-based; method in brief: as §1
[4] = biological target: T1, Prostaglandin E2 receptor EP3 subtype; test: Antagonist activity at mouse EP3alpha receptor expressed in CHo cells assessed as inhibition of PGE2-stimulated intracellular calcium concentration; type: functional, cell-based
Method in brief: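 CHO cells expressing mEP3α were plated at 1×10^4 cells/well and grown 2 days in 10% FBS/αMEM at 37 °C, 5% CO2. Cells were loaded 1 h with 5 µM Fura-2/AM, 20 µM indomethacin and 2.5 mM probenecid. Assay buffer was HBSS with 0.1% BSA, 2 µM indomethacin, 2.5 mM probenecid and 10 mM HEPES, with 1 h dark equilibration at room temperature. Test compound was added with 10 nM PGE2; fluorescence read at 340/380 nm excitation, 500 nm emission. IC50 from percent inhibition of the PGE2 Ca2+ peak.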

[5] = biological target: T2, Prostaglandin E2 receptor EP1 subtype (Mus musculus, UniProt P35375); test: Displacement of [3H]PGE2 from mouse EP1 receptor expressed in CHO cells by liquid scintillation counting; type: cell-based
T2 sequence (P35375 whole entry): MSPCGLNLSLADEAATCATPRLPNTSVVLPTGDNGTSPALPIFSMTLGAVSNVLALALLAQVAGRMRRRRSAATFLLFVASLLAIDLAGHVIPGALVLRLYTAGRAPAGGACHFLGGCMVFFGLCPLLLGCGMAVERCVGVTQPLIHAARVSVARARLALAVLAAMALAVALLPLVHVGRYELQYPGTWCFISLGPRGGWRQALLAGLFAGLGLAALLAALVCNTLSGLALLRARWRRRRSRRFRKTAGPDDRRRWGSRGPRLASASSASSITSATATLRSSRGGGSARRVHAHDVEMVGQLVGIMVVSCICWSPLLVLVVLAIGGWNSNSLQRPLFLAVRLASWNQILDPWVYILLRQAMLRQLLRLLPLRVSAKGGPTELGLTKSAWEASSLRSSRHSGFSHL
Method in brief: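 Membranes from CHO cells stably expressing mEP1, incubated with 2.5 nM [3H]PGE2 and varied test compound concentrations. Buffer: 10 mM KH2PO4-KOH, 1 mM EDTA, 10 mM MgCl2, 0.1 mM NaCl, pH 6.0. Run at 25 °C for 20 min. Filtered on GF/B and washed ice-cold before scintillation counting. Nonspecific binding measured with excess cold PGE2. IC50 from regression; Ki via the Cheng–Prusoff form.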

[6] = biological target: Cytochrome P450 3A4 (Homo sapiens, UniProt P08684); test: Inhibition of CYP3A4; type: ADME
[7] = biological target: Cytochrome P450 2D6 (Homo sapiens, UniProt P10635); test: Inhibition of CYP2D6; type: ADME
[8] = biological target: T3, Cytochrome P450 1A2 (Homo sapiens, UniProt P05177); test: Inhibition of CYP1A2; type: ADME
T3 sequence (P05177 whole entry): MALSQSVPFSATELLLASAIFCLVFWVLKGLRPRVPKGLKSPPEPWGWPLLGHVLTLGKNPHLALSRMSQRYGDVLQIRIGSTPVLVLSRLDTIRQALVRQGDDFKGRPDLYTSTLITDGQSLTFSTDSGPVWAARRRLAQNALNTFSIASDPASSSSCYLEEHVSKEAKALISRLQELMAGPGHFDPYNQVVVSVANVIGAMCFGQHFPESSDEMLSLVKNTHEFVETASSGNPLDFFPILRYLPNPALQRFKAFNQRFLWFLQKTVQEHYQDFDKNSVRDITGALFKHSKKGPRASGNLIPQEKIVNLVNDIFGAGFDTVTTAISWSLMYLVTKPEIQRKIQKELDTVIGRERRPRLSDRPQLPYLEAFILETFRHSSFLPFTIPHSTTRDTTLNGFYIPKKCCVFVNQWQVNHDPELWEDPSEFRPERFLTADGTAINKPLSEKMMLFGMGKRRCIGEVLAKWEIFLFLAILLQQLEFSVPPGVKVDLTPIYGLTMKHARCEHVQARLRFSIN

[9] = biological target: Cytochrome P450 2C9 (Homo sapiens, UniProt P11712); test: Inhibition of CYP2C9; type: ADME
[10] = biological target: Cytochrome P450 2C19 (Homo sapiens, UniProt P33261); test: Inhibition of CYP2C19; type: ADME
[11] = test system: Liver microsomes; test: Metabolic stability in rat liver microsomes; type: ADME, Microsome
Method in brief: (§2)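 Human or rat liver microsomes incubated with compound for 15 min at 37 °C; result expressed as percent of intact compound remaining.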

[12] = Cmax in rat at 10 mg/kg, po; type: ADME, organism-based; design: dose 10 mg/kg, route oral; conditions: in vivo
Method in brief: (§3)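 Rats dosed orally at 10 mg/kg; compound given as the sodium salt where specified.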

[13] = test system: Liver microsomes; test: Metabolic stability in human liver microsomes; type: ADME, Microsome; method in brief: as §2
[14] = AUC (0 to 4 hrs) in rat at 10 mg/kg, po; type: ADME, organism-based; design: time < 4 hr, dose 10 mg/kg, route oral; conditions: plasma; method in brief: as §3

Chain of Cytochrome P450 2C19 (P33261 whole entry): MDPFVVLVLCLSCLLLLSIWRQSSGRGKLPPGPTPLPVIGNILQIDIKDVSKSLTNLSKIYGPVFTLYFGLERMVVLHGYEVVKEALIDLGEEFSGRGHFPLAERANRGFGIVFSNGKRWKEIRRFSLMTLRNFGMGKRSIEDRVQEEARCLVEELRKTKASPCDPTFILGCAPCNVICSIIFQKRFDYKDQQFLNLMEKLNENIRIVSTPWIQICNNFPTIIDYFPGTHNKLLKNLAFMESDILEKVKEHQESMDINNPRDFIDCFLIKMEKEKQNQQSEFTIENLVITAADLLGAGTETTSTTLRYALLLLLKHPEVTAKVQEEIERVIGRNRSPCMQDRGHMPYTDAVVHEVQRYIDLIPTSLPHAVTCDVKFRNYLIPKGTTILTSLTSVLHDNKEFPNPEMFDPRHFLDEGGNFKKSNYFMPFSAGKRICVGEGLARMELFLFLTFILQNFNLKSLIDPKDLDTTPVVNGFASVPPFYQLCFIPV
Chain of Prostaglandin E2 receptor EP4 subtype (P32240 whole entry): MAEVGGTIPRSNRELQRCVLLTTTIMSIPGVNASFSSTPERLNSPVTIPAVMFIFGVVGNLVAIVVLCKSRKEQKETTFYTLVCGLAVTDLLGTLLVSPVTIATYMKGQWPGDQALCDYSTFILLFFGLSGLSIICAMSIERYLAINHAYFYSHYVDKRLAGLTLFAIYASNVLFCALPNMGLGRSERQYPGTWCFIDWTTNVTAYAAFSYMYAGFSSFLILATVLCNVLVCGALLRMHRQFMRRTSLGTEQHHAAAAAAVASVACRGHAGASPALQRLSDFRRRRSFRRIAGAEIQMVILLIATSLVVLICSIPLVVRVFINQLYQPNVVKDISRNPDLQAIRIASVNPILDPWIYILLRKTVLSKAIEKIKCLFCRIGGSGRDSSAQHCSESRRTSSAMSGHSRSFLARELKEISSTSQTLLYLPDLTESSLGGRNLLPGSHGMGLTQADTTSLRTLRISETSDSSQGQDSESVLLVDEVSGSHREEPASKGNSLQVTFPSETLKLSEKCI
Chain of Cytochrome P450 2C9 (P11712 whole entry): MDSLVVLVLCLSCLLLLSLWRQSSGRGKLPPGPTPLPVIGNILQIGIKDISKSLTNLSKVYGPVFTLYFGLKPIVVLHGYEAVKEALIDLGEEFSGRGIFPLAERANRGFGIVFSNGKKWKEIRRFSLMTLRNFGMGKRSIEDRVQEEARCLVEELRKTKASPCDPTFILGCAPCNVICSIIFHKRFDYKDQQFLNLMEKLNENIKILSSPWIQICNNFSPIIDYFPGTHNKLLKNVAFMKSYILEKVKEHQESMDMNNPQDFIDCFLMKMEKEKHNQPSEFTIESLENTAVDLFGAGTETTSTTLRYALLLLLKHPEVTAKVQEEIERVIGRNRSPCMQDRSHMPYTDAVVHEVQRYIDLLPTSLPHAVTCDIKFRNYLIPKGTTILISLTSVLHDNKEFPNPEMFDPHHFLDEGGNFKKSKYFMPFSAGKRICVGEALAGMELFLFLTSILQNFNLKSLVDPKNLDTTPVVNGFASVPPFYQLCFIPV
Chain of Prostaglandin E2 receptor EP2 subtype (Q62053 whole entry): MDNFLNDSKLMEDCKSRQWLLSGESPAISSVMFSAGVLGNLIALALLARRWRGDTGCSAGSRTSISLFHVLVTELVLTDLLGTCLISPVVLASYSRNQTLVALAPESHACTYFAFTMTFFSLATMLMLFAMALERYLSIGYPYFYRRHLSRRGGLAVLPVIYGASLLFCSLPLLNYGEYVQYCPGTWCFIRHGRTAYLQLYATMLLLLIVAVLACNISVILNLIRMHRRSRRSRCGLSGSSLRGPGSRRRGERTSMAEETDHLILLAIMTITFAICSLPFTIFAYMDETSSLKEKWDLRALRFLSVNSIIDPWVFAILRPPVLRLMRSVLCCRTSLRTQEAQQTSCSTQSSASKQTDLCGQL
Chain of Cytochrome P450 3A4 (P08684 whole entry): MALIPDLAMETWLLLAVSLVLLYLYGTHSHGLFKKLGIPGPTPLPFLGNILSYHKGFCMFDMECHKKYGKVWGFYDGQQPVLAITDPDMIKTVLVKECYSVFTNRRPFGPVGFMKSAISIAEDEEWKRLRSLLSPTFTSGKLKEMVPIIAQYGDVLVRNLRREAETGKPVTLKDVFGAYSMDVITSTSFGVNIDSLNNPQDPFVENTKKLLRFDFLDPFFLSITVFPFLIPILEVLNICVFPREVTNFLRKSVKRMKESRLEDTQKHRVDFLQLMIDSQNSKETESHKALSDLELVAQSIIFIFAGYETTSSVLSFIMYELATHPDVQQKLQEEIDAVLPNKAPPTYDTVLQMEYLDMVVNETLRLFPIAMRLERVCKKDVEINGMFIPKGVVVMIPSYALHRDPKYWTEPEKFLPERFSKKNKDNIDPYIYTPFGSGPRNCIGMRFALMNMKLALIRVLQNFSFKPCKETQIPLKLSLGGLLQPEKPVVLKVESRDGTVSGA
Chain of Cytochrome P450 2D6 (P10635 whole entry): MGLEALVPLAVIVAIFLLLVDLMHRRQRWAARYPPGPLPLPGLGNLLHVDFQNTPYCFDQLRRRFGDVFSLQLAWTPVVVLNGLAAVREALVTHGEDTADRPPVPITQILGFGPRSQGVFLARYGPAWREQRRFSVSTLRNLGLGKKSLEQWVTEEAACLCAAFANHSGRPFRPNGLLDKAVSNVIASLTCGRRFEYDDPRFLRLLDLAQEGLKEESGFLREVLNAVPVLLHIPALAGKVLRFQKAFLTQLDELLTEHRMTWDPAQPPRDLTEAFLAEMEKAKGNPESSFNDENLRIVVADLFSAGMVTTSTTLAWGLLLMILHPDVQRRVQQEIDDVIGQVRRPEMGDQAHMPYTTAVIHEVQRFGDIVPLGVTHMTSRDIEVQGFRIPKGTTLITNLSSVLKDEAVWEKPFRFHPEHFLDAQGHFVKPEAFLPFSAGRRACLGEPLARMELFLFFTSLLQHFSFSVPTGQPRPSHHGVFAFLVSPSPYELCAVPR

SMILES | Ki [1] [nM] | Ki [2] [nM] | Ki [3] [nM] | IC50 [4] [nM] | Ki [5] [nM] | IC50 [6] [nM] | IC50 [7] [nM] | IC50 [8] [nM] | IC50 [9] [nM] | IC50 [10] [nM] | Stability [11] [%] | Cmax [12] [ng/mL] | Stability [13] [%] | AUC(0-t) at 4 h [14] [ng·h/mL]
O=C(O)/C=C/c1ccc(COc2ccccc2)cc1OCCc1ccc2ccccc2c1 | 130 | 9200 | 2600 | 140 | > 10000 |  |  |  |  |  |  |  |  | 
COc1ccc(/C=C/C(=O)O)c(OCCC2(C)CCc3c(C)c(O)c(C)c(C)c3O2)c1 (centres undefined) | > 10000 | 6800 | 920 | > 10000 | > 10000 |  |  |  |  |  |  |  |  | 
Cc1c(C)c2c(c(C)c1O)CCC(C)(CCOc1cc(Cn3ccnc3)ccc1/C=C/C(=O)O)O2 (centres undefined) | 63 | > 10000 | > 10000 | 600 | > 10000 |  |  |  |  |  |  |  |  | 
Cc1c(C)c2c(c(C)c1O)CCC(C)(CCOc1ccccc1/C=C/C(=O)O)O2 (centres undefined) | 530 | 1200 | 2600 | 4800 | > 10000 |  |  |  |  |  |  |  |  | 
O=C(O)/C=C/c1ccc(Cn2ccnc2)cc1OCCc1cc2ccccc2o1 | 44 | > 10000 | 4300 | 330 | > 10000 |  |  |  |  |  |  |  |  | 
O=C(O)/C=C/c1ccc(Cc2cccs2)cc1OCCc1ccc2ccccc2c1 | 150 | 2100 | 2200 | 150 | > 10000 |  |  |  |  |  |  |  |  | 
Cc1ccc(/C=C/C(=O)O)c(OCCC2(C)CCc3c(C)c(O)c(C)c(C)c3O2)c1 (centres undefined) | 940 | 5700 | 2200 | 3100 | > 10000 |  |  |  |  |  |  |  |  | 
O=C(O)CCCc1ccc(Cn2cccn2)cc1OCCc1ccc2ccccc2c1 | 39 | 1800 | 1400 | 460 | 4000 |  |  |  |  |  |  |  |  | 
O=C(O)C#Cc1ccc(Cn2cccn2)cc1OCCc1ccc2ccccc2c1 | 99 | > 10000 | 2900 | 1200 | > 10000 |  |  |  |  |  |  |  |  | 
O=C(O)/C=C/c1ccc(Cn2cccn2)cc1OCCc1ccc2ccccc2c1 | 12 | 3300 | 670 | 73 | 2900 | > 30000 | > 30000 | > 30000 | 12800 | 30000 |  |  |  | 
O=C(O)COCc1ccc(Cn2cccn2)cc1OCCc1ccc2ccccc2c1 | 210 | 1300 | > 10000 | 540 | > 10000 |  |  |  |  |  |  |  |  | 
O=C([O-])/C=C/c1ccc(Cn2cccn2)cc1OCCc1ccc2ccccc2c1.[Na+] |  |  |  |  |  |  |  |  |  |  | 72 | 943 | 100 | 1360
O=C(O)/C=C/c1ccc(Cn2ccnc2)cc1OCCCOc1ccccc1 | 280 | > 10000 | > 10000 | 3000 | > 10000 |  |  |  |  |  |  |  |  | 
O=C(O)/C=C/c1ccc(Cn2ccnc2)cc1OCCc1ccc2ccccc2c1 | 16 | > 10000 | 2200 | 50 | > 10000 | < 1000 | 4400 | < 1000 | < 1000 | < 1000 |  |  |  | 
O=C(O)/C=C/c1ccc(Cn2ccnc2)cc1OCCCCOc1ccccc1 | 220 | > 10000 | > 10000 | 3500 | > 10000 |  |  |  |  |  |  |  |  | 
O=C(O)/C=C/c1ccc(OCc2ccccc2)cc1OCCc1ccc2ccccc2c1 | 850 | 1200 | > 10000 | 1500 | > 10000 |  |  |  |  |  |  |  |  | 
O=C(O)COc1ccc(Cn2cccn2)cc1OCCc1ccc2ccccc2c1 | 260 | > 10000 | > 10000 | 2600 | > 10000 |  |  |  |  |  |  |  |  | 
O=C(O)/C=C/c1ccc(Cc2ccccc2)cc1OCCc1ccc2ccccc2c1 | 130 | > 10000 | 2100 | 400 | > 10000 |  |  |  |  |  |  |  |  | 
O=C(O)/C=C/c1ccc(CN2CCCC2=O)cc1OCCc1ccc2ccccc2c1 | 110 | 5900 | 2300 | 580 | 6400 |  |  |  |  |  |  |  |  | 
O=C(O)CCc1ccc(Cn2cccn2)cc1OCCc1ccc2ccccc2c1 | 12 | 2800 | 1100 | 22 | 7100 | > 30000 | > 30000 | > 30000 | 30000 | > 30000 |  |  |  | 

— ChEMBL document CHEMBL1152570, “Discovery of a series of acrylic acids and their derivatives as chemical leads for selective EP3 receptor antagonists” (Bioorg Med Chem, 2009)
